Most compounds without a hit are left out; they make up all but 3.1% or so of the library.
hERG rescue = hERG rescue from dofetilide block, primary screen, cell-based, CHO-hERG, FluxOR thallium flux, dofetilide IC70; Voltage-gated inwardly rectifying potassium channel KCNH2 (Homo sapiens), Q12809; dofetilide IC70 present; activation (rescue from dofetilide block), less the hit threshold, % at 10 µM; 0.51% of 310,000 active; AID 1511, 2009;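 active means activation above the mean of controls blocked by dofetilide plus 5 SD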;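 further: thallium influx through hERG after potassium depolarization seen as dye fluorescence rise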
Target sequence (Q12809 whole entry, looked up): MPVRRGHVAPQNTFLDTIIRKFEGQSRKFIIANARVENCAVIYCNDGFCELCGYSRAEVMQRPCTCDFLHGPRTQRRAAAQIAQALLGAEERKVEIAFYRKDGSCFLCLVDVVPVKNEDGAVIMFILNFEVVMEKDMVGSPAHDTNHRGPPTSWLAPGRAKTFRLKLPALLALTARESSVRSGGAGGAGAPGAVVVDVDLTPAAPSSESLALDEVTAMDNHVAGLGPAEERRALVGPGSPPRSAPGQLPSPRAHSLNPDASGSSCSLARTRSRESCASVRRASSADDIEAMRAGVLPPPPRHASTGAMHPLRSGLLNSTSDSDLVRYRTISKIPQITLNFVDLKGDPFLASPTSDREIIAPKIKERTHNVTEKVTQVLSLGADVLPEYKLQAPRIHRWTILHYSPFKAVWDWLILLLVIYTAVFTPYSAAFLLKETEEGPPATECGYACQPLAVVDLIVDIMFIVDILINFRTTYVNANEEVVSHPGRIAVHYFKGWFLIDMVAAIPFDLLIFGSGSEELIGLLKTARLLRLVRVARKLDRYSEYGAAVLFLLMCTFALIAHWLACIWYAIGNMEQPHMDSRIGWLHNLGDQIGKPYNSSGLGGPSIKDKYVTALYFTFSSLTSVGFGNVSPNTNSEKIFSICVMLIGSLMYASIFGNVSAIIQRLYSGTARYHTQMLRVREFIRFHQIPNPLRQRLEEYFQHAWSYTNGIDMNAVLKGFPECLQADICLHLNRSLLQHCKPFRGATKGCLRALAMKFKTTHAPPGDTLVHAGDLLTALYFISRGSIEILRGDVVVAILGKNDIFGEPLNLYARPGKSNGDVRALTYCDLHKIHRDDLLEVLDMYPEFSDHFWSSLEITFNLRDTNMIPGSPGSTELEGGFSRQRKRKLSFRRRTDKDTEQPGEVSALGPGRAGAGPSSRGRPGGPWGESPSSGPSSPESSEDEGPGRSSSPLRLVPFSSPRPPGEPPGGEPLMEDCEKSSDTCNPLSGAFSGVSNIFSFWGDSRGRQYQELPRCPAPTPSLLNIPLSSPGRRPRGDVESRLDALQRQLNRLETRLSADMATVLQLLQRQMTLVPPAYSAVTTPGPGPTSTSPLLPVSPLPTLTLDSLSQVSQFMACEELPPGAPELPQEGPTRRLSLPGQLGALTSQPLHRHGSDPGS
KCNQ1 inh = inhibitors of human KCNQ1 channel, primary screen, cell-based, thallium flux, high-throughput. Potassium voltage-gated channel subfamily KQT member 1 (Homo sapiens), P51787. CHO-K1 KCNQ1, FluxOR thallium flux fluorescence; active compounds read high. B-score at 10 µM. 1.3% of 310,000 active. AID 2642, 2010;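 active means compounds whose thallium flux B-score, printed positive for inhibition, exceeds three library SD while starting fluorescence stays within three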;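 further: channel opened by potassium depolarization with thallium stimulus after 20 min compound exposure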
KCNQ1 act = potentiators or activators of KCNQ1 channel, primary screen, cell-based, thallium flux, high-throughput; Potassium voltage-gated channel subfamily KQT member 1 (Homo sapiens), P51787; CHO-K1 KCNQ1, thallium flux FluxOR fluorescence; active compounds read high; B-score at 10 µM; 0.35% of 310,000 active;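 active means fluorescence ratio B-score, a plate-corrected score, at least three library SD, with initial intensity B-score within 5 SD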
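Assay system: CHO-K1 cells stably expressing KCNQ1; Medium: assay buffer with matched DMSO; Also added: K+/Tl+ depolarizing stimulus; Dosing: single dose; Timing: dye 90 min, compound 20 min, room temperature; Measured by: kinetic FluxOR thallium fluorescence, 10-s 1-Hz baseline, 110-s post-stimulus read; Read-out: peak-minus-minimum fluorescence over initial fluorescence, negative-control normalized, B-scored.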
KCNK9 inh = KCNK9 potassium channel inhibitors, primary screen, HEK293 cells, thallium flux. FluxOR thallium flux fluorescence; active compounds read low. B-score at 10 µM. Potassium channel subfamily K member 9 (Homo sapiens), Q9NPC2. 1.2% of 310,000 active;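 active means ratio B-score over 3 SD below the library mean, with starting fluorescence within 5 SD of its mean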;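 further: negative B-score means less thallium flux so channel inhibition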
KCNK3 block = human KCNK3 channel inhibitors, primary screen, CHO cells, FluxOR thallium flux, B-score. 0.84% of 340,000 active. Potassium channel subfamily K member 3 (Homo sapiens), O14649. FluxOR fluorescence; active compounds read low. AID 602410, 2012. B-score at 10 µM;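 active means B-score under library mean minus 4 SD, starting fluorescence ratio at most library mean plus 5 SD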;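 further: more negative B-score means stronger inhibition of thallium flux through KCNK3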
KCNK9 inh conf = KCNK9 potassium channel inhibitors, confirmation, HEK293 cells, thallium flux, duplicate | shares compounds with KCNK9 inh | FluxOR thallium flux fluorescence | inhibition, % at 10 µM | 43% of 4,900 active | AID 492992, 2010;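 active means thallium signal inhibited by more than 5 SD of the compound-free buffer control wells, on both duplicate plates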
Kir2-1 spec = mouse Kir2.1 channel inhibition, confirmation, selectivity assay for KCNK9 modulator project, cell-based, HEK293, thallium flux | shares compounds with KCNK9 inh | Kir2.1 cells, FluxOR thallium flux fluorescence | 4% of 4,900 active | inhibition, % at 10 µM;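 active means thallium signal drop more than 5 SD beyond the mean of the no-compound control wells, seen in both duplicate plates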;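 further: signal is fluorescence rise after thallium addition divided by baseline fluorescence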
KCNK9 uninduced = thallium flux in non-induced HEK293 cells, confirmation, counter-screen for KCNK9 inhibitor project, cell-based, second counter screen, non-induced KCNK9-HEK293 | inhibition, % at 10 µM | AID 492997, 2010 | FluxOR thallium flux | shares compounds with KCNK9 inh | 40% of 4,900 active;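 active means thallium signal drop beyond 5 SD of the untreated control mean, on both duplicate plates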
KCNK3 confirm = retest of human KCNK3 channel inhibitors, confirmation, CHO cells, FluxOR thallium flux, triplicate; shares compounds with KCNK3 block; FluxOR fluorescence; 0% buffer, 100% carvedilol maximal block; ratio percent of control, % at 10 µM; 99% of 2,400 active; AID 651638, 2012;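 active means ratio percent of control, averaged over triplicates, above buffer control mean plus 5 SD, cut at about 64% in these data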;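 further: ratio is the fluorescence rise from min to max over baseline after thallium stimulus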
KCNK3 noninduced = thallium flux inhibition in non-induced cells, primary screen, counter-screen for KCNK3 inhibitor project, cell-based, non-induced KCNK3 line, FluxOR thallium, triplicate; AID 651747, 2012; thallium flux ratio (lower = more inhibition) at 10 µM; shares compounds with KCNK3 block; 40% of 2,400 active; non-induced KCNK3 parental cells; active compounds read low;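 active means thallium flux ratio, averaged over three wells, more than 5 SD below the buffer control mean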;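 further: host cells are CHO cells without KCNK3 induction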
Large screens that a line does not name were inactive (follow-up assays come after a bar, where shown).

Cc1ccc(S(=O)(=O)n2nc(OC(=O)c3ccccc3C)cc2N)cc1	KCNK9 inh -17.9, KCNK3 block -14.7 | KCNK9 inh conf 69.5% | Kir2-1 spec inactive | KCNK9 uninduced 74.5% | KCNK3 confirm 116.7 | KCNK3 noninduced inactive
Oc1ccc2ccccc2c1CN1CCN(C/C=C/c2ccccc2)CC1	none | KCNK9 inh conf inactive | Kir2-1 spec inactive | KCNK9 uninduced inactive
CC(=O)Nc1ccc(Nc2cc(C)nc3c(-c4ccccc4)c(C)nn23)cc1	none
Cc1ccc(Cl)cc1NC(=O)CON=C(N)c1ccccc1	none (no result: hERG rescue, KCNQ1 inh, KCNQ1 act, KCNK9 inh)
O=C(OCC(=O)N(CCc1ccccc1)Cc1ccccc1)c1ccccc1NCCO	KCNK9 inh -9.5, KCNK3 block -9.9 | KCNK9 inh conf 56% | Kir2-1 spec inactive | KCNK9 uninduced inactive | KCNK3 confirm 95 | KCNK3 noninduced inactive
CC(C)Oc1ccccc1C1Nc2ccccc2C(=O)N1c1ccc2c(c1)OCCO2 (stereo not given)	KCNK9 inh -13.3, KCNK3 block -10.1 | KCNK9 inh conf 67.0% | Kir2-1 spec inactive | KCNK9 uninduced 27.5% | KCNK3 confirm 100.3 | KCNK3 noninduced 0.157
O=C(NN=C1CCCC1)c1[nH]c2ccc(Br)cc2c1-c1ccccc1	KCNQ1 inh 7, KCNK9 inh -8.67 | KCNK9 inh conf inactive | Kir2-1 spec inactive | KCNK9 uninduced inactive | KCNK3 confirm 90.7 | KCNK3 noninduced inactive
CC1(C)CC(=O)C(c2ccccc2)(c2ccccc2)C(=O)C1	none (no result: hERG rescue, KCNQ1 inh, KCNQ1 act, KCNK9 inh)
CCOc1cc(C2Nc3ccccc3C(=O)N2c2ccccc2)c(Br)cc1OCC(=O)O (stereo not given)	none
COC(=O)c1ccccc1NC(=O)N1CCc2ccc(NC(=O)c3ccccn3)cc2C1	KCNK9 inh -8.3 | KCNK9 inh conf 42% | Kir2-1 spec inactive | KCNK9 uninduced 26% | KCNK3 confirm 134 | KCNK3 noninduced 0.16
Cc1cc(C)c2nc(C)cc(N/N=C/c3ccc(O)cc3)c2c1	KCNQ1 inh 10, KCNK9 inh -15, KCNK3 block -12 | KCNK9 inh conf 72% | Kir2-1 spec 36% | KCNK9 uninduced inactive | KCNK3 confirm 135 | KCNK3 noninduced 0.12
Clc1ccc(OCCSc2ncccn2)c2ccccc12	KCNK9 inh -8.4 | KCNK9 inh conf inactive | Kir2-1 spec inactive | KCNK9 uninduced 50% | KCNK3 confirm 106 | KCNK3 noninduced inactive
COc1ccc(OCc2n(CC(=O)OC3CC(C)CCC3C(C)C)c3ccccc3[n+]2C)cc1 (stereo not given)	KCNQ1 inh 10, KCNK9 inh -14, KCNK3 block -10 | KCNK9 inh conf 70% | Kir2-1 spec 79% | KCNK9 uninduced inactive | KCNK3 confirm 112 | KCNK3 noninduced inactive
O=C(NCc1ccco1)C12CC3CC(CC(C3)C1)C2	none
CC(C)Oc1cccc(C(=O)C2CCCN(C(=O)c3ccsc3)C2)c1 (stereo not given)	none | KCNK9 inh conf inactive | Kir2-1 spec inactive | KCNK9 uninduced inactive
CC(=O)N(CCC(c1ccccc1)c1ccco1)Cc1cccs1 (stereo not given)	KCNK9 inh -12, KCNK3 block -10 | KCNK9 inh conf 56% | Kir2-1 spec inactive | KCNK9 uninduced 30% | KCNK3 confirm 94 | KCNK3 noninduced inactive
Cc1ccc(C)c(OCC(=O)N(Cc2nnc(-c3ccccc3Cl)o2)C2CC2)c1	none | KCNK9 inh conf inactive | Kir2-1 spec inactive | KCNK9 uninduced inactive
Cc1ccc(S(=O)(=O)c2nc(NCc3ccc4c(c3)OCO4)sc2Cl)cc1	KCNK9 inh -11.3 | KCNK9 inh conf 42.5% | Kir2-1 spec 32.5% | KCNK9 uninduced 42.5% | KCNK3 confirm 129.7 | KCNK3 noninduced 0.158
CC(=O)N1CCN(C(=O)COC(=O)/C=C/c2ccccc2[N+](=O)[O-])CC1	none (no result: hERG rescue, KCNQ1 inh, KCNQ1 act, KCNK9 inh)
CCOC(=O)C1=C(COC(=O)CSc2ccc(C)cc2)NC(=O)NC1C (stereo not given)	none (no result: hERG rescue, KCNQ1 inh, KCNQ1 act, KCNK9 inh)
CCc1cc2cccc(C)c2nc1SCC(=O)NC1CCCC1	KCNK9 inh -9, KCNK3 block -11 | KCNK9 inh conf 52% | Kir2-1 spec inactive | KCNK9 uninduced 26% | KCNK3 confirm 104 | KCNK3 noninduced inactive
O=C(O)c1cccc(CN2C(=O)S/C(=C/c3cccc([N+](=O)[O-])c3)C2=O)c1	none | KCNK9 inh conf inactive | Kir2-1 spec inactive | KCNK9 uninduced inactive
CC1=NN(C(=O)CSCc2ccccc2)C(O)(c2ccc(Cl)cc2)C1 (stereo not given)	KCNK9 inh -13, KCNK3 block -13 | KCNK9 inh conf 62% | Kir2-1 spec inactive | KCNK9 uninduced 34% | KCNK3 confirm 98 | KCNK3 noninduced inactive
COc1ccc(CN(C(=O)CSc2nnc(-c3c[nH]c4ccccc34)o2)c2ccc(F)cc2)cc1OC	KCNK9 inh -8.8, KCNK3 block -14 | KCNK9 inh conf inactive | Kir2-1 spec inactive | KCNK9 uninduced inactive | KCNK3 confirm 105 | KCNK3 noninduced 0.13
CC1(C)CC(=O)C=C(Nc2ccc(Cl)cc2)C1	none
CN(C)/C=N/c1nc(-c2ccc3ccccc3c2)cs1	none | KCNK9 inh conf inactive | Kir2-1 spec inactive | KCNK9 uninduced inactive
COc1cccc(C(=O)Nc2nc(-c3ccc4c(c3)OCO4)cs2)c1	KCNK9 inh -9, KCNK3 block -10 | KCNK9 inh conf 26% | Kir2-1 spec inactive | KCNK9 uninduced 26% | KCNK3 confirm 121 | KCNK3 noninduced 0.14
O=C(NC1CCCCC1)c1cc2ccccc2cc1O	KCNK9 inh -12, KCNK3 block -9.4 | KCNK9 inh conf 26% | Kir2-1 spec inactive | KCNK9 uninduced inactive | KCNK3 confirm 107 | KCNK3 noninduced inactive
COc1ccc(OC)c(CCNC(=O)c2cccc(NC(=O)C3=C(C)OCCS3)c2)c1	KCNK9 inh -8.2, KCNK3 block -11 | KCNK9 inh conf 38% | Kir2-1 spec inactive | KCNK9 uninduced inactive | KCNK3 confirm 97 | KCNK3 noninduced inactive
